One series deals with (h)V1a (Homo sapiens, UniProt P37288). As to the kind of experiment: In vitro V1a binding assay. Conditions: for inhibition at 0.01 µM: read-out: % Binding inhibition (10^−8M); for inhibition at 0.001 µM: read-out: % Binding inhibition (10^−9M); for V1a binding affinity (in words): structure-activity discussion of Tables 1 and 2. In outline: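 [3H]AVP (0.3 nM; KD 0.5 nM) competition binding on human recombinant V1a expressed in CHO cells, 60 min at RT. Nonspecific binding was defined with 1 µM AVP. Test compounds were run at selected concentrations, two independent experiments each in duplicate, with % binding inhibition recorded. IC50 came from a one-site sigmoidal variable-slope fit; Ki was calculated by Cheng–Prusoff.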
(h)V1a, sequence (P37288 whole entry): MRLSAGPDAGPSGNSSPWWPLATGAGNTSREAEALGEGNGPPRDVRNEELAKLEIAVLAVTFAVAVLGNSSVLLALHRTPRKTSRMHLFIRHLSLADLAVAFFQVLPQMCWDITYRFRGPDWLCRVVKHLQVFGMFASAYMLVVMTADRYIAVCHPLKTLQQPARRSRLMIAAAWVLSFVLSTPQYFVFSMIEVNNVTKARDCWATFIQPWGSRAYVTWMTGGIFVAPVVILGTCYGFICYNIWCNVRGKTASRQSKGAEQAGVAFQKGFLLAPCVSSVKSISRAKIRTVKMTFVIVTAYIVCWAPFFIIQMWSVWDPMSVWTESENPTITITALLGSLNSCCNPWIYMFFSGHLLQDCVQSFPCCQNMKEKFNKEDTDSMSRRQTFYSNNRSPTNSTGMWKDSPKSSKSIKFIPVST

A short description of another series: Lipophilicity logD7,4. It counts as physicochemical. The note with it: pH 7.4.
A further series has as its target V2. Conditions: read-out: Ki V2; cited from earlier work.
A further series has as its system CD-1 mouse brain. As to the kind of experiment: Effect of anesthetics on radiotracer brain uptake in CD-1 mice. Format: in vivo. Conditions: anesthetic ip 80 mg/kg, 30 min prior the radiotracer; 30 min after radiotracer.

In general, inhibition refers to the change of the read-out against control, counted positive when it falls. By logD is commonly meant lipophilicity at a set pH, counting ionised and neutral species. Low readings indicate lower lipophilicity, high ones higher lipophilicity. With `CC1(C)CC2CC(C)(CN2C(=O)c2ccc(-c3c[nH]c4ccccc34)cc2F)C1` (centres unmarked) [6b, (2-Fluoro-4-(1H-Indol-3-yl)phenyl)(1,3,3-trimethyl-6-aza-bicyclo[3.2.1]octan-6-yl)methanone], at (h)V1a, the inhibition at 0.01 µM was determined as 77.1%, the inhibition at 0.001 µM turned out to be 33.4% and the “V1a binding affinity (in words)” value is given as “lower binding affinity compared to the lead 1”. The compound further displayed a logD in the series “Lipophilicity logD7,4” of 4.8.

Take `CC1(C)CC2CC(C)(CN2C(=O)c2ccc(-c3c[nH]c4ccccc34)c(OCCF)c2)C1` (centres unmarked) [6c, (3-(2fluoroethoxy)-4-(1H-indol-3-yl)phenyl)(1,3,3-trimethyl-6-aza-bicyclo[3.2.1]octan-6yl)methanone]: at (h)V1a, the inhibition at 0.01 µM came out at 92.6%, the inhibition at 0.001 µM turned out to be 45.1% and the “V1a binding affinity (in words)” value is “high binding affinity”. In “Lipophilicity logD7,4”, this compound had a logD of 4.9.

As to `COc1cc(C(=O)N2CC3(C)CC2CC(C)(C)C3)ccc1-c1ccc(F)nc1` (centres unmarked) [8a, (4-(6Fluoropyridin-3-yl)-3-methoxyphenyl)(1,3,3-trimethyl-6-aza-bicyclo[3.2.1]octan-6yl)methanone], at (h)V1a, the inhibition at 0.01 µM was 33.9%, the inhibition at 0.001 µM is 2.9% and the “V1a binding affinity (in words)” value is listed as “lower binding affinity compared to the lead 1”. The logD in the series “Lipophilicity logD7,4” worked out at 3.9.

On to `COc1cc(C(=O)N2CC3(C)CC2CC(C)(C)C3)ccc1-c1cccnc1F` (centres unmarked) [8b, (4-(2Fluoropyridin-3-yl)-3-methoxyphenyl)(1,3,3-trimethyl-6-aza-bicyclo[3.2.1]octan-6yl)methanone], for which, on (h)V1a, the inhibition at 0.01 µM was found to be 16%, the inhibition at 0.001 µM worked out at 9.7% and the “V1a binding affinity (in words)” value is on record as “lower binding affinity compared to the lead 1”. This compound also gave a logD in the series “Lipophilicity logD7,4” of 4.

With `COc1cc(C(=O)N2CC3(C)CC2CC(C)(C)C3)ccc1-c1cn(C)c2ccccc12` (centres unmarked) [8c, (3Methoxy-4-(1-methyl-1H-indol-3-yl)phenyl)(1,3,3-trimethyl-6-aza-bicyclo[3.2.1]octan-6yl)methanone], at (h)V1a, the inhibition at 0.01 µM stood at 18.7%, the inhibition at 0.001 µM stood at 1.8% and the “V1a binding affinity (in words)” value is listed as “decrease in binding affinity”. The logD in the series “Lipophilicity logD7,4” was 6.

As to `COc1cc(C(=O)N2CC3(C)CC2CC(C)(C)C3)ccc1-c1c[nH]c2ncccc12` (centres unmarked) [8d, (3Methoxy-4-(1H-pyrrolo[2,3-b]pyridin-3-yl)phenyl)(1,3,3-trimethyl-6-aza-bicyclo[3.2.1]octan-6yl)methanone], on (h)V1a, the inhibition at 0.01 µM came to 28.7% and the inhibition at 0.001 µM was determined as 4.4%. In addition, the logD in “Lipophilicity logD7,4” was determined as 2.9.

`COc1cc(C(=O)N2CC3(C)CC2CC(C)(C)C3)ccc1-c1c[nH]c2cnccc12` (centres unmarked) [8e, (3Methoxy-4-(1H-pyrrolo[2,3-c]pyridin-3-yl)phenyl)(1,3,3-trimethyl-6-aza-bicyclo[3.2.1]octan-6yl)methanone]: at (h)V1a, the inhibition at 0.01 µM stood at 44.2% and the inhibition at 0.001 µM is -4.7%. The compound also registered a logD in the series “Lipophilicity logD7,4” of 3.5.

Take `COc1cc(C(=O)N2CC3(C)CC2CC(C)(C)C3)ccc1-c1c[nH]c2ccncc12` (centres unmarked) [8f, (3Methoxy-4-(1H-pyrrolo[3,2-c]pyridin-3-yl)phenyl)(1,3,3-trimethyl-6-aza-bicyclo[3.2.1]octan-6yl)methanone]: at (h)V1a, the inhibition at 0.01 µM is 39.5% and the inhibition at 0.001 µM was 5.2%. The compound further had a logD in the series “Lipophilicity logD7,4” of 2.8.

Consider `Cc1ccccc1-c1ccc(C(=O)N2CC3(C)CC2CC(C)(C)C3)cc1` (centres unmarked) [8g, (2’-Methylbiphenyl-4-yl)(1,3,3-trimethyl-6-aza-bicyclo[3.2.1]octan-6-yl)methanone], for which, on (h)V1a, the inhibition at 0.01 µM was found to be 84.3%, the inhibition at 0.001 µM was 23.7% and the “V1a binding affinity (in words)” value is recorded as “good binding affinity”. Also, the logD in the series “Lipophilicity logD7,4” came out at 5.

Turning to `Cc1cnccc1-c1ccc(C(=O)N2CC3(C)CC2CC(C)(C)C3)cc1` (centres unmarked) [8h, (4-(3-Methylpyridin-4-yl)phenyl)(1,3,3-trimethyl-6-aza-bicyclo[3.2.1]octan-6-yl)methanone], at (h)V1a, the inhibition at 0.01 µM was determined as 28.9% and the inhibition at 0.001 µM worked out at 10.5%. Also, in the series “Lipophilicity logD7,4”, the logD stood at 4.4.

Consider `Cc1ccncc1-c1ccc(C(=O)N2CC3(C)CC2CC(C)(C)C3)cc1` (centres unmarked) [8i, (4-(4-Methylpyridin-3-yl)phenyl)(1,3,3-trimethyl-6-aza-bicyclo[3.2.1]octan-6-yl)methanone], for which, on (h)V1a, the inhibition at 0.01 µM is 43.9% and the inhibition at 0.001 µM stood at 12.8%. Further, in the series “Lipophilicity logD7,4”, the logD turned out to be 4.4.

With `Cc1ncccc1-c1ccc(C(=O)N2CC3(C)CC2CC(C)(C)C3)cc1` (centres unmarked) [8j, (4-(2-Methylpyridin-3-yl)phenyl)(1,3,3-trimethyl-6-aza-bicyclo[3.2.1]octan-6-yl)methanone], at (h)V1a, the inhibition at 0.01 µM was determined as 18.2% and the inhibition at 0.001 µM was -6.6%. For the same compound, the logD in the series “Lipophilicity logD7,4” came to 4.4.

As to `Cc1ccccc1-c1ccc(C(=O)N2CC3(C)CC2CC(C)(C)C3)c(F)c1` (centres unmarked) [8k, (3-Fluoro-6’-methylbiphenyl-4-yl)(1,3,3-trimethyl-6-aza-bicyclo[3.2.1]octan-6-yl)methanone], on (h)V1a, the inhibition at 0.01 µM was found to be 81.2%, the inhibition at 0.001 µM worked out at 22.8% and the “V1a binding affinity (in words)” value is reported as “good binding affinity”. In addition, the pH-dependent lipophilicity (logD) in “Lipophilicity logD7,4” came out at 5.8.

Take `Cc1ccncc1-c1ccc(C(=O)N2CC3(C)CC2CC(C)(C)C3)c(F)c1` (centres unmarked) [8l, (2Fluoro-4-(4-methylpyridin-3-yl)phenyl)(1,3,3-trimethyl-6-aza-bicyclo[3.2.1]octan-6yl)methanone]: on (h)V1a, the inhibition at 0.01 µM came out at 19.8%, the inhibition at 0.001 µM stood at 2.4% and the “V1a binding affinity (in words)” value is given as “poor V1a binding affinity”. For the same compound, the logD in “Lipophilicity logD7,4” was 4.5.

In the case of `COc1cc(C(=O)N2CCN(C)CC2)ccc1-c1c[nH]c2ccccc12` [13a, (4-(1H-Indol-3-yl)-3-methoxyphenyl)(4-methylpiperazin-1-yl)methanone], on (h)V1a, the inhibition at 0.01 µM is 4.7% and the inhibition at 0.001 µM is 15.7%. Besides, the logD in “Lipophilicity logD7,4” came out at 0.7.

Take `COc1cc(C(=O)N2CCC(F)(F)CC2)ccc1-c1c[nH]c2ccccc12` [13b, (4-(1H-Indol-3-yl)-3-methoxyphenyl)(4,4-difluoropiperidin-1-yl)methanone]: at (h)V1a, the inhibition at 0.01 µM stood at 9% and the inhibition at 0.001 µM came to 13.7%. In the series “Lipophilicity logD7,4”, this compound gave a logD of 1.6.

Regarding `COc1cc(C(=O)N2CCCN(C)CC2)ccc1-c1c[nH]c2ccccc12` [13c, (4-(1H-Indol-3-yl)-3-methoxyphenyl)(4-methyl-1,4-diazepan-1-yl)methanone], at (h)V1a, the inhibition at 0.01 µM turned out to be 6.2% and the inhibition at 0.001 µM was determined as 5.7%. The same compound yielded a logD in “Lipophilicity logD7,4” of 0.2.

With `COc1cc(C(=O)NC23CC4CC(CC(C4)C2)C3)ccc1-c1c[nH]c2ccccc12` [13d, N-Adamantan-1-yl-4-(1H-indol-3-yl)-3-methoxybenzamide], on (h)V1a, the inhibition at 0.01 µM amounted to 4.8% and the inhibition at 0.001 µM was determined as 7.4%. The logD in the series “Lipophilicity logD7,4” is 5.8.

On to `COc1cc(C(=O)Nc2ccc(F)cc2)ccc1-c1c[nH]c2ccccc12` [13e, N-(4-Fluorophenyl)-4-(1H-indol-3-yl)-3-methoxybenzamide], for which, at (h)V1a, the inhibition at 0.01 µM turned out to be 4.6% and the inhibition at 0.001 µM came to 5%. The compound also returned a logD in the series “Lipophilicity logD7,4” of 3.2.

As a reminder, the Ki is a dissociation constant, usually derived from enzyme kinetics or from competition with a known ligand. `COc1cc(C(=O)N2C[C@]3(C)C[C@H]2CC(C)(C)C3)ccc1-c1c[nH]c2ccccc12` [(1S,5R)-1, (4-(1Hindol-3-yl)-3-methoxyphenyl)((1S,5R)-1,3,3-trimethyl-6-azabicyclo[3.2.1]octan-6-yl)methanone]: at (h)V1a, the Ki worked out at 0.66 nM, the inhibition at 0.01 µM was 87.9% and the inhibition at 0.001 µM came out at 51.4%. This compound also registered a logD in the series “Lipophilicity logD7,4” of 4.7. For the same compound, the Ki at V2 was 600 nM.

With `CNC1(c2ccccc2Cl)CCCCC1=O` (centres unmarked) [Ketamine], the “Effect on radiotracer brain uptake” value in the series on CD-1 mouse brain is reported as “did not significantly change”.

The values are drawn from publication PMC6583924 (European journal of medicinal chemistry, 2017).
